Test results as given in ChEMBL document CHEMBL4422620, “Synthesis of novel morpholine, thiomorpholine and N-substituted piperazine coupled 2-(thiophen-2-yl)dihydroquinolines as potent inhibitors of Mycobacterium tuberculosis” (Eur J Med Chem, 2019).
Converted amounts (≈) assume the structure as drawn.

Experiments:
[1] = test system: Mycobacterium tuberculosis; test: Antitubercular activity against Mycobacterium tuberculosis H37Rv after 7 days by Alamar blue assay; format: functional; conditions: 168 h
Procedure, shortened: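 M. tuberculosis H37Rv inoculum from fresh LJ medium resuspended in 7H9-S (7H9 broth, 0.1% casitone, 0.5% glycerol, OADC), adjusted to McFarland No. 1, diluted 1:20. Serial two-fold drug dilutions in 7H9-S, with growth and sterile controls. Incubated at 37°C in normal atmosphere for 7 days, then Alamar blue added and plates re-incubated overnight. MIC was the lowest concentration fully inhibiting growth.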

[2] = Cytotoxicity against human HEK293T cells assessed as inhibition of cell growth at 50 ug/ml after 72 hrs by MTT assay relative to control; format: cell-based, HEK-293T; conditions: read-out: GI
Procedure, shortened: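 HEK-293T cells exposed to compounds at 50 μg/mL for 72 h. Viability was read as cellular conversion of MTT to formazan and expressed as percentage inhibition.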

Structure (SMILES) | MIC [1] | inhibition at 72 h, 50 ug/ml [2]
ClC1=C(CN2CCN(Cc3ccc4c(c3)OCO4)CC2)CCc2nc(-c3cccs3)ccc21 | 25 µg/mL (≈ 52.1 µM) | 
ClC1=C(CN2CCN(Cc3ccccc3)CC2)CCc2nc(-c3cccs3)ccc21 | 1.56 µg/mL (≈ 3.58 µM) | 19.9%
CO[C@H]1/C=C/O[C@@]2(C)Oc3c(C)c(O)c4c(O)c(c(/C=N/N5CCN(C)CC5)c(O)c4c3C2=O)NC(=O)/C(C)=C\C=C\[C@H](C)[C@H](O)[C@@H](C)[C@@H](O)[C@@H](C)[C@H](OC(C)=O)[C@@H]1C [RIFAMPIN] | 0.2 µg/mL (≈ 0.243 µM) | 
ClC1=C(CN2CCN(Cc3ccc(Cl)cc3)CC2)CCc2nc(-c3cccs3)ccc21 | 12.5 µg/mL (≈ 26.6 µM) | 
ClC1=C(CN2CCN(c3ccccc3)CC2)CCc2nc(-c3cccs3)ccc21 | 25 µg/mL (≈ 59.2 µM) | 
CC(C)(C)OC(=O)N1CCN(CC2=C(Cl)c3ccc(-c4cccs4)nc3CC2)CC1 | 25 µg/mL (≈ 56.1 µM) | 
CC[C@@H](CO)NCCN[C@@H](CC)CO [ETHAMBUTOL] | 3.13 µg/mL (≈ 15.3 µM) | 
O=C(C1CC1)N1CCN(CC2=C(Cl)c3ccc(-c4cccs4)nc3CC2)CC1 | 3.12 µg/mL (≈ 7.55 µM) | 28.9%
NNC(=O)c1ccncc1 [ISONIAZID] | 0.1 µg/mL (≈ 0.729 µM) | 
Cc1ccccc1N1CCN(CC2=C(Cl)c3ccc(-c4cccs4)nc3CC2)CC1 | 25 µg/mL (≈ 57.3 µM) | 
ClC1=C(CN2CCSCC2)CCc2nc(-c3cccs3)ccc21 | 25 µg/mL (≈ 68.9 µM) | 
ClC1=C(CN2CCOCC2)CCc2nc(-c3cccs3)ccc21 | 6.25 µg/mL (≈ 18 µM) | 34%
O=C(O)c1cn(C2CC2)c2cc(N3CCNCC3)c(F)cc2c1=O [CIPROFLOXACIN] | 1.56 µg/mL (≈ 4.71 µM) | 
COc1ccccc1N1CCN(CC2=C(Cl)c3ccc(-c4cccs4)nc3CC2)CC1 | 6.25 µg/mL (≈ 13.8 µM) | 36.7%
Fc1ccccc1N1CCN(CC2=C(Cl)c3ccc(-c4cccs4)nc3CC2)CC1 | 6.25 µg/mL (≈ 14.2 µM) | 32.6%
FC(F)(F)c1ccc(N2CCN(CC3=C(Cl)c4ccc(-c5cccs5)nc4CC3)CC2)cc1 | 25 µg/mL (≈ 51 µM) | 
ClC1=C(CN2CCN(CC3OCCO3)CC2)CCc2nc(-c3cccs3)ccc21 | 12.5 µg/mL (≈ 28.9 µM) | 
CC(=O)c1ccc(N2CCN(CC3=C(Cl)c4ccc(-c5cccs5)nc4CC3)CC2)cc1 | 25 µg/mL (≈ 53.9 µM) | 
ClC1=C(CN2CCN(c3ccc(Cl)cc3)CC2)CCc2nc(-c3cccs3)ccc21 | 25 µg/mL (≈ 54.8 µM) | 
ClC1=C(CN2CCN(c3ccccn3)CC2)CCc2nc(-c3cccs3)ccc21 | 1.56 µg/mL (≈ 3.69 µM) | 20.1%
